Source: publication PMC3115457 (Cellular signalling, 2011)
Ends that are not written are not given here. Peptide text beside a SMILES is read from it.

Assays:
Gβγ = Gβγ (Homo sapiens, UniProt P59768+P62873); assay type: binding
Outline: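 Biotinylated test peptides were captured on a streptavidin chip (Biacore 2000). Gβγ in 25 mM HEPES pH 8.0 was flowed over at 12.5, 25, 50, 100 and 200 nM at 20 μL/min. KD was obtained by fitting the sensorgrams in Biaevaluation, and residual plots were used to judge the fit.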

AC2 = AC2 (Rattus norvegicus, UniProt P26769); assay: Adenylyl cyclase activity assay, basal AC2 activity in Hi5 membranes; assay type: biochemical
Outline: (§1)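 AC2 came from membranes of Hi5 insect cells infected with recombinant AC2 baculovirus. Stimulants were constitutively active Gαs (Q227L) and Gβγ (Gβ1/His-Gγ2) purified from Hi5 cells. Peptides were tested from 46 nM to 300 μM, pre-incubated with membranes or G proteins, and run alongside control conditions. cAMP was measured radiometrically ([α-32P]ATP→[32P]cAMP) or by Lance kit. Duplicates were used, each repeated ≥2 times. IC50 came from non-linear regression.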

Gαs-stimulated AC2 = Gαs-stimulated AC2 (Rattus norvegicus, UniProt P26769); assay: Adenylyl cyclase activity assay, Gαs stimulation of AC2; assay type: biochemical
Outline: as §1

[1] = molecular target: Gβγ stimulation of Gαs-stimulated AC2 (Homo sapiens, UniProt P59768+P62873); assay: Adenylyl cyclase activity assay, Gβγ stimulation of Gαs-stimulated AC2; assay type: biochemical, Rat; conditions: for Gαs/Gβγ stimulation % Max Inhibition: Gβγ stimulation of Gαs-stimulated AC2, cAMP level at 300 μM peptide, peptides 46 nM to 300 μM
Outline: as §1

Sequence of Gβγ (P62873 2-340 limits assumed): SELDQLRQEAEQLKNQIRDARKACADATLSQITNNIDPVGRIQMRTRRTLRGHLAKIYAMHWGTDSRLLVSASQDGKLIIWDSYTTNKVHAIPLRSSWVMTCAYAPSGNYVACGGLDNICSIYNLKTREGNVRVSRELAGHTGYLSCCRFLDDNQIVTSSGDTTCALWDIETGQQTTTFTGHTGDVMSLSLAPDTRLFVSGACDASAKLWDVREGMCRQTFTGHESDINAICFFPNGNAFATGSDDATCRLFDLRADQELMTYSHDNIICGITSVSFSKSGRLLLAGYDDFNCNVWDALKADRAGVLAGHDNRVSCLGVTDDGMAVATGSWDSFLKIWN
Sequence of Gβγ (P59768 2-68 limits assumed): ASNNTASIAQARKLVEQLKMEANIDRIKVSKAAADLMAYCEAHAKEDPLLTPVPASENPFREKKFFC
Sequence of Gβγ stimulation of Gαs-stimulated AC2 (P62873 2-340 limits assumed): as the sequence (P62873 2-340 limits assumed) above
Sequence of Gβγ stimulation of Gαs-stimulated AC2 (P59768 2-68 limits assumed): as the sequence (P59768 2-68 limits assumed) above
Sequence of AC2 (P26769 whole entry): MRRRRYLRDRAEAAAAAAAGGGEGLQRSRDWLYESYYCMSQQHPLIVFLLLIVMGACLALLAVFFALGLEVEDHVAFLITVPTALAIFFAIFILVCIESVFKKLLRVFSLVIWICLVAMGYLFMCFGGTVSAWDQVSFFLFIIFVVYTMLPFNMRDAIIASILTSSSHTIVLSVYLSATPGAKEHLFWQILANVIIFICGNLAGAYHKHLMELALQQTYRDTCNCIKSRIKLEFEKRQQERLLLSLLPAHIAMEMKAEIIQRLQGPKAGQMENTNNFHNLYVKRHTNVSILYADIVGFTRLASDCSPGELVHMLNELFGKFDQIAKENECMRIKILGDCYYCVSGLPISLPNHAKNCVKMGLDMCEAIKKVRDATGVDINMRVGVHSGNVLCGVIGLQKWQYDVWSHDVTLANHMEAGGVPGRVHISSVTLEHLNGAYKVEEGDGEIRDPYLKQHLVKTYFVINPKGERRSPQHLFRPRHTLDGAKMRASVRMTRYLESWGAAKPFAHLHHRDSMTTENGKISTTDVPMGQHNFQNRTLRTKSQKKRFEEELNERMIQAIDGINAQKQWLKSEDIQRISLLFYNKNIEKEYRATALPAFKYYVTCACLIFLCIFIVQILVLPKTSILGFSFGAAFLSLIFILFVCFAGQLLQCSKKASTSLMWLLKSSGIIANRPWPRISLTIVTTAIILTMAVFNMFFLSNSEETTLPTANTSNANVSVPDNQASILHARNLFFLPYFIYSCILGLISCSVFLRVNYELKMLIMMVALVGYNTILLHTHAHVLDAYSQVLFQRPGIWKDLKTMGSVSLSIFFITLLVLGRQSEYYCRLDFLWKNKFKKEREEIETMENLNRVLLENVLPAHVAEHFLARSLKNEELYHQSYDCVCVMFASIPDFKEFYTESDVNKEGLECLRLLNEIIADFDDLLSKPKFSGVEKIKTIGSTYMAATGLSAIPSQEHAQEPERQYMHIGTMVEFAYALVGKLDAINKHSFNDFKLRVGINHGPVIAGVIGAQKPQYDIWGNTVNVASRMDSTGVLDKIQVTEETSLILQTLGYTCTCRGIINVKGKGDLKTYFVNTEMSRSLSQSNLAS
Sequence of Gαs-stimulated AC2 (P26769 whole entry): as above

Row | Molecule | Kd (Gβγ) [µM] | IC50 (AC2) [µM] | IC50 (Gαs-stimulated AC2) [µM] | IC50 [1] [µM] | Gαs/Gβγ stimulation % Max Inhibition ([1]; listed as C1a region) [%] | Gαs/Gβγ stimulation % Max Inhibition [1] [%] | Gαs/Gβγ stimulation % Max Inhibition ([1]; listed as C1b 578-602) [%] | Binding to Gβγ (in words) (Gβγ; Biacore SPR, immobilized biotinylated peptide, Gβγ 12.5-200 nM)
1 | CC[C@H](C)[C@H](NC(=O)[C@@H]1CCCN1C(=O)[C@H](CC(C)C)NC(=O)CNC(=O)[C@H](CO)NC(=O)[C@@H](NC(=O)[C@H](CS)NC(=O)[C@H](Cc1ccc(O)cc1)NC(=O)[C@H](Cc1ccc(O)cc1)NC(=O)[C@@H](N)CS)C(C)C)C(=O)N[C@@H](CO)C(=O)N[C@@H](CC(C)C)C(=O)N1CCC[C@H]1C(=O)N[C@@H](CC(N)=O)C(=O)N[C@@H](Cc1c[nH]cn1)C(=O)N[C@@H](C)C(=O)N[C@@H](CCCCN)C(=O)N[C@@H](CC(N)=O)C(=O)N[C@@H](CS)C(=O)N[C@H](C(=O)N[C@@H](CCCCN)C(=O)N[C@@H](CCSC)C(=O)O)C(C)C [AC2 C1a (339-360)] (H-CYYCVSGLPISLPNHAKNCVKM-OH) | 0.0405 ± 0.0063 | 7.7 | 82.3 | 5.6 | 88 | – | – | –
2 | ERMIQAIDGINAQKQWLKSEDIQR [AC2 C1b (554-577)] | – | 16.7 | 36.7 | 12.2 | – | 11.5 | – | –
3 | ISLLFYNKVLEKEYRATALPAFKYY [AC2 C1b (578-602)] | 0.102 ± 0.014 | 38.5 | 2.5 | 2.2 | – | 113.1 | > 100 | –
4 | MTTENGKISTTDVPMGQHNFQNRTLR-OH [AC2 C1b (515-541)] | – | – | – | – | – | – | – | did not interact with Gβγ

Continued, values first:

Row | Kd (Gβγ) [µM] | IC50 (AC2) [µM] | IC50 (Gαs-stimulated AC2) [µM] | IC50 [1] [µM] | Gαs/Gβγ stimulation % Max Inhibition ([1]; listed as C1a region) [%] | Gαs/Gβγ stimulation % Max Inhibition [1] [%] | Gαs/Gβγ stimulation % Max Inhibition ([1]; listed as C1b 578-602) [%] | Binding to Gβγ (in words) (Gβγ; Biacore SPR, immobilized biotinylated peptide, Gβγ 12.5-200 nM) | Molecule
5 | 0.0027 ± 0.0013 | – | – | – | – | – | – | – | MTRYLESWGAAKPFAHL [AC2 C1b (493-509), reference compound]
6 | 0.0139 ± 0.0088 | – | – | – | – | – | – | – | QEHAQEPERQYMHIGTMVEFAYALVGK [QEHA C2 (956-982), reference compound]
7 | 0.0047 ± 0.0017 | > 100 | 32.9 | 13.9 | – | 67.0 | – | – | RYLESWGAAKPFAHLHHRDS [AC2 C1b (495-514)]
